In ChEMBL document CHEMBL1795318, “Development of tetrahydroisoquinoline-based hydroxamic acid derivatives: potent histone deacetylase inhibitors with marked in vitro and in vivo antitumor activities” (J Med Chem, 2011):
Activity calls are given as the source filed them. No cut-off for these calls is given here.

Assays:
NB-4 = assay: Cytotoxicity against human NB4 cells after 48 hrs by MTT assay; assay type: functional, cell-based; settings: NB-4, 48 h
Histone deacetylase 8 = biological target: T1, Histone deacetylase 8 (Homo sapiens, UniProt Q9BY41); assay: Inhibition of HDAC8 after 30 mins by fluorescence microplate reader
T1 sequence (Q9BY41 whole entry): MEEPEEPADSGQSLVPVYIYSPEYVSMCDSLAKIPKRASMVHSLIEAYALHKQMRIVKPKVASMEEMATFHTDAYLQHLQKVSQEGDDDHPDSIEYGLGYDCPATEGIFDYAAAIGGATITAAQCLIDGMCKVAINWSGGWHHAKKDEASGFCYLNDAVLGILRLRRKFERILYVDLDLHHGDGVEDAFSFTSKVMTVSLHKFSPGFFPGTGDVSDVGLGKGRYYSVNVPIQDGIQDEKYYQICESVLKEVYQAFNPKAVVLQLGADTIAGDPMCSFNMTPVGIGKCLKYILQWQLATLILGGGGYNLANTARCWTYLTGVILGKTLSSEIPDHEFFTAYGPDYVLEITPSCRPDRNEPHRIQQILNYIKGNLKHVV
Summary of the method: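 HDAC8 mixed with compound at various concentrations, fluorogenic substrate added, 37 °C for 30 min; stopped with developer containing trypsin and TSA. Fluorescence read after 20 min (ex 390/em 460 nm); inhibition relative to control wells, IC50 by regression of concentration/inhibition data; mean ± SD of at least three determinations.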

Histone deacetylase = assay: Inhibition of HDAC in human HeLa cell nuclear extract after 30 mins by fluorescence microplate reader; assay type: protein assay
K562 = assay: Cytotoxicity against human K562 cells after 48 hrs by MTT assay; assay type: functional, cell-based; settings: K562, 48 h
HeLa = assay: Cytotoxicity against human HeLa cells after 48 hrs by MTT assay; assay type: functional, cell-based
[1] = biological target: T2, Protein deacetylase HDAC6 (Homo sapiens, UniProt Q9UBN7); assay: Inhibition of HDAC6 in human HeLa cell nuclear extract after 30 mins by fluorescence microplate reader
T2 sequence (Q9UBN7 whole entry): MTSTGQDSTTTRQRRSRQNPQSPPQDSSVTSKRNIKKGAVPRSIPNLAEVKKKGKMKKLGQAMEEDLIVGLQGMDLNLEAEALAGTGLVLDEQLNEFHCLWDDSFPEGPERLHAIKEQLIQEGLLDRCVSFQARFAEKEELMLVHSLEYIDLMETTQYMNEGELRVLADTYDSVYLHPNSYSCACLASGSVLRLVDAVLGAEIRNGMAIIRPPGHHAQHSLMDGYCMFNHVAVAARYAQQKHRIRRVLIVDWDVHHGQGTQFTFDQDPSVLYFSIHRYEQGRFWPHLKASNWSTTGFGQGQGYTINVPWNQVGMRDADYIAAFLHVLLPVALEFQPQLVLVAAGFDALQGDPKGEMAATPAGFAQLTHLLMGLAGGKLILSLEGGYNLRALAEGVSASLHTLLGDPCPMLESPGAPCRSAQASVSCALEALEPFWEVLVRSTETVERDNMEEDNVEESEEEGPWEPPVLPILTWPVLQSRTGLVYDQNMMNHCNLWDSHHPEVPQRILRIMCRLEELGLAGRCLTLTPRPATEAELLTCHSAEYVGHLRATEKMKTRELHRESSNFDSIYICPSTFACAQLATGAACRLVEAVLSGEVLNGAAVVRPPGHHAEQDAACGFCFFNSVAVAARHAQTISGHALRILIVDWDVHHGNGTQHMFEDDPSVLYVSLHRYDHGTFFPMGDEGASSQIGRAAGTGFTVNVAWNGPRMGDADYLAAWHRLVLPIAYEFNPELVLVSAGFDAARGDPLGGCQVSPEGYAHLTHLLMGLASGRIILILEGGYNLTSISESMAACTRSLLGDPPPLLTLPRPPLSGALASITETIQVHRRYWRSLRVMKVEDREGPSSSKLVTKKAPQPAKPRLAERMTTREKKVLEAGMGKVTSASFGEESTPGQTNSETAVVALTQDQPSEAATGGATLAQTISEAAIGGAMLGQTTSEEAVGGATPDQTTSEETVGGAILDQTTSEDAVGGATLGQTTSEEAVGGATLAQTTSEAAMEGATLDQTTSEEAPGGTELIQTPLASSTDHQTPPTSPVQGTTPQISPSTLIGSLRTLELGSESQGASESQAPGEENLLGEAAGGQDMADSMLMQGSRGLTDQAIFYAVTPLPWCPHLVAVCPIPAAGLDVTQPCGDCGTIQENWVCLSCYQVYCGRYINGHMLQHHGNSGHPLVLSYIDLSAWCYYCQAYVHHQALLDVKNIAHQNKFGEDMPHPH

A549 = assay: Cytotoxicity against human A549 cells after 48 hrs by MTT assay; assay type: functional, cell-based; settings: A549, 48 h
Summary of the method: (§1)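 Cells kept in RPMI1640 with 10% FBS, 37 °C, 5% CO₂; seeded day before dosing, grown ≥4 h, treated with a concentration series for 48 h. MTT 0.5% solution added, 4 h further; formazan dissolved in DMSO 15 min, absorbance at 570 nm. Mean of three experiments.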

MDA-MB-231 [2] = assay: Cytotoxicity against human MDA-MB-231 cells after 48 hrs by MTT assay; assay type: functional, cell-based; settings: MDA-MB-231, 48 h
HL-60 = assay: Cytotoxicity against human HL60 cells after 48 hrs by MTT assay; assay type: functional, cell-based; settings: HL-60, 48 h
[3] = Cytotoxicity against human ES2 cells after 48 hrs by MTT assay; assay type: functional, cell-based; settings: ES-2, 48 h
MDA-MB-231 [4] = assay: Antitumor activity against human MDA-MB-231 cells xenografted in athymic nude mouse assessed as tumor growth delay at 90 mg/kg, ip qd for 21 days; assay type: functional, organism-based; parameters: dose 90 mg/kg
MDA-MB-231 [5] = assay: Cell cycle arrest in human MDA-MB-231 cells assessed as accumulation at G2 phase at 2 to 5 uM after 48 hrs by flow cytometry analysis; assay type: functional, cell-based
MDA-MB-231 [6] = assay: Antitumor activity against human MDA-MB-231 cells xenografted in athymic nude mouse assessed as tumor growth inhibition at 90 mg/kg, ip qd for 21 days; assay type: functional; settings: route intraperitoneal
MDA-MB-231 [7] = assay: Cell cycle arrest in human MDA-MB-231 cells assessed as accumulation at G1 phase at 0.5 uM after 48 hrs by flow cytometry analysis; assay type: functional, cell-based
Mus musculus [8] = assay: Toxicity in human MDA-MB-231 cells xenografted athymic nude mouse assessed as change in body weight at 90 mg/kg, ip qd for 21 days; assay type: organism-based; parameters: dose 90 mg/kg, route intraperitoneal; settings: in vivo, 504 h
[9] = Cytotoxicity against human fibroblasts after 48 hrs by MTT assay; assay type: cell-based; settings: fibroblast; summary of the method: as §1
Mus musculus [10] = assay: Toxicity in human MDA-MB-231 cells xenografted athymic nude mouse assessed as signs of toxicity at 90 mg/kg, ip qd for 21 days; assay type: organism-based; parameters: dose 90 mg/kg, route intraperitoneal; settings: in vivo, 504 h

Row | Compound | IC50 (Histone deacetylase 8) | IC50 (Histone deacetylase) | IC50 [1] | IC50 (NB-4) | IC50 (K562) | IC50 (HeLa) | IC50 (A549) | IC50 (MDA-MB-231 [2]) | IC50 (HL-60) | IC50 [3] | Activity (MDA-MB-231 [4]) | Activity (MDA-MB-231 [5]) | T/C (MDA-MB-231 [6]) | Activity (MDA-MB-231 [7]) | Activity (Mus musculus [8]) | Activity [9] | Activity (Mus musculus [10])
1 | COc1ccc(NC(=O)[C@@H]2Cc3ccc(OCC(=O)NO)cc3CN2C(=O)Cc2ccccc2)cc1 | 141 nM |  |  |  |  |  | 117000 nM | 4450 nM |  |  |  |  |  |  |  |  | 
2 | CC[C@H](C)[C@H](NC(=O)[C@@H]1CCCN1)C(=O)N1Cc2cc(OCC(=O)NO)ccc2C[C@H]1C(=O)Nc1ccc(OC)cc1.Cl | 47 nM | 108 nM | 191 nM | 9280 nM | 6590 nM | > 200000 nM |  |  | 69800 nM |  |  |  |  |  |  |  | 
3 | CC[C@H](C)[C@@H](CN1Cc2cc(OCC(=O)NO)ccc2C[C@H]1C(=O)Nc1ccc(OC)cc1)NC(=O)OC(C)(C)C | 263 nM | 447 nM | 94 nM | 3870 nM | 7000 nM | 29200 nM |  | 2200 nM | 42700 nM | 7200 nM | Active | Active | 47% | Active |  |  | 
4 | CC[C@H](C)[C@H](NC(=O)[C@@H](NC(=O)OC(C)(C)C)C(C)C)C(=O)N1Cc2cc(OCC(=O)NO)ccc2C[C@H]1C(=O)Nc1ccc(OC)cc1 | 201 nM | 128 nM | 116 nM | 63300 nM | 2780 nM | 167000 nM |  |  |  |  |  |  |  |  |  |  | 
5 | COc1ccc(NC(=O)[C@@H]2Cc3ccc(OCC(=O)NO)cc3CN2C(=O)c2ccccc2)cc1 | 164 nM |  |  |  |  |  | 5950 nM | 3050 nM |  |  |  |  |  |  |  |  | 
6 | O=C(CCCCCCC(=O)Nc1ccccc1)NO [VORINOSTAT] |  |  |  |  |  |  | 740 nM |  |  |  | Active |  |  |  | Non-toxic |  | Non-toxic
7 | COc1ccc(NC(=O)[C@@H]2Cc3ccc(OCC(=O)NO)cc3CN2C(=O)[C@@H](NC(=O)OC(C)(C)C)C(C)C)cc1 | 104 nM |  |  |  |  |  | 840 nM | 1580 nM |  |  |  |  |  |  |  |  | 
8 | CC[C@H](C)[C@H](NC(=O)C1CCNCC1)C(=O)N1Cc2cc(OCC(=O)NO)ccc2C[C@H]1C(=O)Nc1ccc(OC)cc1.Cl | 1440 nM | 71 nM | 169 nM | > 200000 nM | 51700 nM | 102000 nM |  |  |  |  |  |  |  |  |  |  | 
9 | COc1ccc(NC(=O)[C@@H]2Cc3ccc(OCC(=O)NO)cc3CN2C(=O)CCCc2ccccc2)cc1 | 114 nM |  |  |  |  |  | 3580 nM | 2770 nM |  |  |  |  |  |  |  |  | 

Now from value to molecule, other results behind:

Row | IC50 (Histone deacetylase 8) | IC50 (Histone deacetylase) | IC50 [1] | Compound | IC50 (NB-4) | IC50 (K562) | IC50 (HeLa) | IC50 (A549) | IC50 (MDA-MB-231 [2]) | IC50 (HL-60) | IC50 [3] | Activity (MDA-MB-231 [4]) | Activity (MDA-MB-231 [5]) | T/C (MDA-MB-231 [6]) | Activity (MDA-MB-231 [7]) | Activity (Mus musculus [8]) | Activity [9] | Activity (Mus musculus [10])
10 | 147 nM | 214 nM | 164 nM | CC[C@H](C)[C@H](NC(=O)C1CCN(C(=O)OC(C)(C)C)CC1)C(=O)N1Cc2cc(OCC(=O)NO)ccc2C[C@H]1C(=O)Nc1ccc(OC)cc1 | 68200 nM | 12300 nM | > 200000 nM |  |  |  |  |  |  |  |  |  |  | 
11 | 502 nM |  |  | COc1ccc(NC(=O)[C@@H]2Cc3ccc(OCC(=O)NO)cc3CN2C(=O)CCc2ccccc2)cc1 |  |  |  | 4800 nM | 1520 nM |  |  |  |  |  |  |  |  | 
12 | 139 nM | 58 nM | 47 nM | CC[C@H](C)[C@H](NC(=O)OC(C)(C)C)C(=O)N1Cc2cc(OCC(=O)NO)ccc2C[C@H]1C(=O)Nc1ccc(OC)cc1 | 1500 nM | 1470 nM | 37100 nM | 940 nM | 790 nM | 47600 nM | 5000 nM | Active | Active | 63% | Active | Non-toxic | Toxic | Non-toxic
13 | 192 nM | 65 nM | 141 nM | CC[C@H](C)[C@H](NC(=O)[C@@H]1CCCN1C(=O)OC(C)(C)C)C(=O)N1Cc2cc(OCC(=O)NO)ccc2C[C@H]1C(=O)Nc1ccc(OC)cc1 | 5150 nM | 2320 nM | 184000 nM |  |  | 76800 nM |  |  |  |  |  |  |  | 
14 | 333 nM | 297 nM | 158 nM | CC[C@H](C)[C@@H](CN1Cc2cc(OCC(=O)NO)ccc2C[C@H]1C(=O)Nc1ccc(OC)cc1)NC(=O)CC(C)(C)C | 5570 nM | 10000 nM | 63500 nM |  | 2540 nM | 25700 nM |  | Active |  | 87% |  |  |  | 
15 | 68 nM | 73 nM | 163 nM | CC[C@H](C)[C@H](NC(=O)[C@@H](N)C(C)C)C(=O)N1Cc2cc(OCC(=O)NO)ccc2C[C@H]1C(=O)Nc1ccc(OC)cc1.Cl | 69900 nM | 20400 nM | 118000 nM |  |  |  |  |  |  |  |  |  |  | 
16 | 103 nM |  |  | COc1ccc(NC(=O)[C@@H]2Cc3ccc(OCC(=O)NO)cc3CN2C(=O)[C@H](Cc2ccccc2)NC(=O)OC(C)(C)C)cc1 |  |  |  | 12700 nM | 1290 nM |  |  |  |  |  |  |  |  | 
